Screens deposited in PubChem by Broad Institute.
miR-122 sensor = blocks miR-122 activity in Huh7 sensor cells. Huh7 miR-122 Renilla luciferase sensor, 48 h; neutral wells = 0, positive control = 100. activation (reporter increase), % at 12.5 µM. AID 602342. 0.3% of 340,000 active;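 active = mean replicate activation score at least 90 and every replicate individually at or above 90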;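 note: higher luciferase means less miR-122 activity so hits act as miR-122 inhibitors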
E-sel inducer = induces E-selectin expression in human endothelial cells; activation, % at 7.58 µM; AID 686992; P16581; HUVEC E-selectin immunofluorescence imaging; normalized: neutral wells 0, TNF-alpha wells 100; 0.37% of 260,000 active;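 active = mean E-selectin-positive cell signal at least 10% of the positive control, reached in at least 60% of replicates, without over 20% cell loss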
Target sequence (P16581 whole entry, looked up): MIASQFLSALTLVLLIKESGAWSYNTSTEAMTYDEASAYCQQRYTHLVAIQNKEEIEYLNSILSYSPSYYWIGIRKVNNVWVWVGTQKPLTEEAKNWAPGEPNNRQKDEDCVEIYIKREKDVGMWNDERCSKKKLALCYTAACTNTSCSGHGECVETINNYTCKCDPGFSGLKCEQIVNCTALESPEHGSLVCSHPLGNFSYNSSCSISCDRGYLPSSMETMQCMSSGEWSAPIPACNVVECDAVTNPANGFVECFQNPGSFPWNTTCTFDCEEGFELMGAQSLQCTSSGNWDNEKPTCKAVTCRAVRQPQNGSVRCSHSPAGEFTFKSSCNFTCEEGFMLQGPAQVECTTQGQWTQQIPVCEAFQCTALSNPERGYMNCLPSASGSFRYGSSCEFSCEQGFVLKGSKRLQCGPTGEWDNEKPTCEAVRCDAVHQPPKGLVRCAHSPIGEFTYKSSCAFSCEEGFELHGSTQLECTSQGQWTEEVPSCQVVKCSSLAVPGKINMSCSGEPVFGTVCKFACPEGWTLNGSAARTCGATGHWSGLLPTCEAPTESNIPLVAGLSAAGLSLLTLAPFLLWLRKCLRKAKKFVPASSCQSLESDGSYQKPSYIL
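System: HUVEC / Compound: single concentration / Signal: immunofluorescence imaging / Read-out: percent E-selectin-positive cells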
Cneo AK release = causes C. neoformans cell lysis | adenylate kinase release luminescence, 4 h; normalised: neutral wells 0, clomiphene wells 100 | lysis activity, % at 15 µM | 0.2% of 360,000 active;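 active = mean lysis activity across replicates of at least 80%, whatever share of replicates individually reach that level; inactive = mean lysis activity below 80%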
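Schedule: static 4 h at 37 °C with compound, 1 h detection; system: C. neoformans cells; benchmarks: Clomiphene as positive control; buffer or medium: fresh YPD medium; measure: luminescence rise reflecting yeast cell lysis; measured by: luminescent adenylate kinase detection reagent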
DENV2 CPE rescue = inhibitors of DENV2 cytopathic effect. DENV2-infected cells, cytopathic effect rescue, plate reader. CPE inhibition, % at 9.99 µM. 1.7% of 350,000 active. AID 651640; in the data active = CPE inhibition above about 20%, passing the limit was not always enough; tested in BHK-21 cells;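 note: 0% = median of neutral control wells and 100% = median of positive control wells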
rRNA inh HTS = inhibitors of bacterial rRNA selective over humanized ribosomes; E. coli WT GFP vs humanized-ribosome RFP mutants, fluorescence, 24 h; active compounds read low; DMSO median 0, no signal -100; 1.6% of 350,000 active; GFP signal change (wild-type ribosome), % (no concentration beside the values);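 active = significant combined selectivity score with lowered wild-type GFP, culture density cut under 30%, mutant RFP and density less affected; inactive = any of these conditions unmet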
* = called active by the depositor; ? = inconclusive; / = not tested or not shown; [ ] = another dose, or the depositor's remark. An excerpt weighted towards active compounds, which were near 3.1% of everything screened.

SMILES	miR-122 sensor	E-sel inducer	Cneo AK release	DENV2 CPE rescue	rRNA inh HTS
Cc1cc(N/N=C/c2ccccc2)nc(NCc2ccccc2)n1	7.8	/	-8.6	1.6	-35.2*
C[C@@H]1CN([C@H](C)CO)C(=O)c2cc(NS(=O)(=O)c3cn(C)cn3)ccc2O[C@H]1CN(C)Cc1ccccc1	-5.4[16.7 µM]	-0.1	-1.6	20.8*	1.1
S=C1SCN(Cc2ccccc2)CN1Cc1ccccc1	/	-0.3	-10.3	0.5	-13.8
CCN1CCN(S(=O)(=O)c2ccc(Cl)c(C(=O)N(C)CCOc3ccc(Cl)cc3)c2)CC1	/	0.3	/	67.5*	-13.1
CN(C)CC#Cc1ccc([C@H]2[C@@H](CO)N3CCCCN(S(=O)(=O)c4ccccc4F)C[C@@H]23)cc1	/	/	/	/	-7.7
CC(C)NC(=O)N(C)C[C@@H]1OCCCC[C@@H](C)Oc2ccc(NS(=O)(=O)c3cccs3)cc2C(=O)N([C@H](C)CO)C[C@@H]1C	-2.6[16.7 µM]	/	-3.4	54.5*	1.5
CC(/C=C/c1ccccc1)=N\Nc1nc(C)cc(C)n1	-2.1	/	6.9	/	/
C[C@H](CO)N1C[C@H](C)[C@@H](CN(C)S(=O)(=O)c2ccc(Cl)cc2)Oc2ccc(NC(=O)C3CCCCC3)cc2CC1=O	-5.4[16.7 µM]	-0.3	70.4	-2.6	0.1
CO[C@@H]1CN(C)C(=O)c2ccc(NC(=O)c3ccccc3)cc2OC[C@H](C)N(C(C)=O)C[C@@H]1C	/	0.0	/	1.4	0.1
Cc1cccc(OC(C)C(=O)N/N=C\c2ccncc2)c1 (stereo not drawn)	-2.4	372.3*	-6.3	19.9	0.0
Nc1nn(-c2ccccc2)c2ccc([N+](=O)[O-])cc12	/	0.6	-0.8	3.1	-20.9*
Cc1csc(N/N=C/c2ccc([N+](=O)[O-])cc2)n1	2.4	/	-4.4	1.3	6.3
CNC[C@H]1Oc2ccc(N(S(C)(=O)=O)S(C)(=O)=O)cc2C(=O)N(C)C[C@@H]1C	/	/	/	/	-2.9
CCc1cc(C(=O)c2ccc(OC)cc2)c(NC(=O)CN2CCCC2)s1	-2.3	0.2	3.0	-0.3	-3.9
Cc1ccccc1-c1ccc2c(c1)O[C@H](CN(C)C(=O)Nc1ccc(F)cc1)[C@H](C)CN([C@@H](C)CO)S2(=O)=O	22.1[16.7 µM]	-0.2	/	/	1.7
CC(NC(=O)c1c(N)[nH]c(C(=O)c2ccc(Cl)cc2)c1-c1ccc(Br)cc1)c1cccc2ccccc12 (stereo not drawn)	/	-0.2	/	38.8*	/
Cc1ccc(S(=O)(=O)Nc2ccc3c(c2)C(=O)N([C@H](C)CO)C[C@H](C)[C@@H](CN(C)S(=O)(=O)c2ccc(Cl)cc2)OCCCC[C@H](C)O3)cc1	-19.2[16.7 µM]	0.1	-0.8	36.8*	-3.4
COc1ccccc1S(=O)(=O)N(C)C[C@H]1Oc2cc(C#CCC(C)C)ccc2S(=O)(=O)N([C@@H](C)CO)C[C@@H]1C	46.7[16.7 µM]	/	49.5	102.9*	0.7
O=S(=O)(Nc1cccc(Oc2cnccn2)c1)c1ccc(F)cc1	3.7	40.1*	-1.1	0.6	3.3
COCCCN(C(=S)Nc1cc(Cl)cc(Cl)c1)C(C)c1ccccn1 (stereo not drawn)	-1.9	/	-0.8	4.1	-39.3*
COc1ccc(N2CCN(c3ncnc4scc(-c5ccc(F)cc5)c34)CC2)cc1	-1.4	/	1.6	2.0	-23.5*
COc1ccc(NS(=O)(=O)c2cccc(C(=O)NNC(=O)c3ccc(NC(C)=O)cc3)c2)cc1	4.3	0.3	1.8	-3.5	-4.2
Cc1ccc(S(=O)(=O)N(C)C[C@@H]2OCCCC[C@@H](C)Oc3ccc(NS(=O)(=O)c4ccc(Cl)cc4)cc3C(=O)N([C@H](C)CO)C[C@@H]2C)cc1	0.0[16.7 µM]	-0.1	-0.6	?	0.8
COc1ccc2c3c(n(C)c2c1)[C@H](CO)N(C(=O)C1CCC1)CC31CN(Cc2cccc(F)c2)C1	/	0.2	/	22.0*	-30.4
COc1ccccc1CNc1ncccn1	2.9	/	1.1	4.9	4.9
SMILES	miR-122 sensor	E-sel inducer	Cneo AK release	DENV2 CPE rescue	rRNA inh HTS
COC(=O)c1ccc(N)cc1O	6.3	/	1.3	/	/
Cn1c(=O)c2[nH]c(CCCCc3nc4ccccc4[nH]3)nc2n(C)c1=O	-1.9	/	/	47.4*	-2.4
O=C(Cc1ccc(Cl)cc1)NCCc1ccc(F)cc1	-5.1	0.0	1.6	-5.4	-24.4*
COc1cccc(-c2cnc3c(NC(C)=O)cc(-c4ccc(OC)c(OC)c4)cn23)c1	4.7	0.0	-0.2	11.9	-3.5
CCOC(=O)c1c(NC(=O)c2c(Br)cnn2C)c(C#N)nn1-c1ccccc1	-4.6	/	6.6	5.3	-29.3*
Cc1ccc(NC(=O)C(OC(=O)c2ccc(F)cc2)c2ccccc2)cc1Cl (stereo not drawn)	137.2*	0.0	0.4	2.0	-23.2
COc1ccc2c3c([nH]c2c1)[C@@H](CO)N(C)CC31CN(C(=O)c2ccccn2)C1	/	?	/	-6.5	0.8
CC(C)(C)c1ccc(S(=O)(=O)Nc2ccc(C(O)(C(F)(F)F)C(F)(F)F)cc2)cc1	102.5*	/	2.7	-9.2	-43.2
CCNC(=O)C[C@@H]1CC[C@@H]2[C@H](COC[C@@H](O)CN2Cc2ccc(Cl)c(Cl)c2)O1	5.0[16.7 µM]	0.1	-6.4	-6.3	-3.9
Cc1noc(C)c1NC(=O)N(C)C[C@H]1Oc2ccc(NC(=O)Cc3ccccc3)cc2CC(=O)N([C@H](C)CO)C[C@@H]1C	-5.9[16.7 µM]	0.1	-9.8	-6.5	4.9
CO[C@H]1CN(C)C(=O)c2ccc(NC(=O)c3cnccn3)cc2OC[C@@H](C)N(CC2CC2)C[C@@H]1C	/	-0.1	/	21.6*	2.6
C[C@H]1CN([C@@H](C)CO)S(=O)(=O)c2ccc(-c3ccccc3)cc2O[C@H]1CN(C)S(=O)(=O)c1ccccc1F	-1.2[16.7 µM]	-0.1	-5.5	-6.9	0.0
CCN(C[C@H]1[C@H](c2ccccc2)[C@@H](CO)N1CC1CC1)C(=O)c1ccccn1	-14.3[16.7 µM]	-0.2	-4.3	21.0*	3.1
Cc1ccc(S(=O)(=O)N(C)C)cc1NC(=O)C(C)OC(=O)c1ccc2c(=O)n3c(nc2c1)CCC3 (stereo not drawn)	-7.0	0.3	-0.7	6.5	-3.8
CCCNC(=O)Nc1ccc2c(c1)C(=O)N(C)C[C@H](OC)[C@H](C)CN(Cc1ccc(-c3ccccn3)cc1)[C@@H](C)CO2	/	0.6	/	/	-1.6
Cc1cc(S(=O)(=O)NCCCn2ccnc2)c(C)cc1Cl	/	0.5	-3.2	-3.2	-3.3
C[C@@H]1CN([C@H](C)CO)S(=O)(=O)c2ccc(C3=CCCCC3)cc2O[C@@H]1CN(C)S(=O)(=O)c1ccc(F)cc1	25.1[16.7 µM]	-0.5	-2.8	23.4*	4.3
CC(C)NC(=O)NCC[C@@H]1CC[C@@H](NC(=O)CCN2CCCCC2)[C@H](CO)O1	/	0.1	48.1	8.0	-0.8
C[C@H]1CCCCO[C@H](CN(C)C(=O)Nc2ccc(F)cc2)[C@@H](C)CN([C@@H](C)CO)C(=O)c2cc(NS(=O)(=O)c3cccs3)ccc2O1	11.9[16.7 µM]	0.2	7.1	26.6*	3.6
